Measurements reported in paper PMC4838375 (Nucleic Acids Research, 2016).

Tests used:
PHDVC5HCHNSD1 [1] = test: NMR titration; type: binding, murine; details: for average CSP value <CSP>: 15N HSQC of PHDVC5HCHNSD1 (0.2 mM), up to 12 molar excess of peptide, 295 K, pH 6.3; for interaction strength: fast exchange regime; for interaction strength / affinity: up to 12 molar excess; for affinity: no saturation
How it was run: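 15N-labelled PHDvC5HCH domain was expressed in E. coli BL21(DE3) in 15NH4Cl minimal medium with 1 mM IPTG at 28°C overnight. Protein at 0.2–0.3 mM, quantified by UV (ε 12490 M⁻¹cm⁻¹), was in 20 mM sodium phosphate pH 6.3, 0.15 M NaCl, 2 mM DTT, 50 μM ZnCl₂. Peptide (>98% pure, 15 mM stock, dry-weight quantified) was added stepwise; 2D 15N-HSQC was acquired per point. CSP = [(ΔδHN² + ΔδN²/25)/2]^½.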

PHDVC5HCHNSD1 [2] = details: biotinylated peptides, 21 aminoacids long; cited from earlier work

Molecule: H3K9me3_1–21: Synthetic histone H3 peptide, K9me3
- average CSP value <CSP> (PHDVC5HCHNSD1 [1]): ~0.02 ppm
- interaction strength (PHDVC5HCHNSD1 [1]; NMR titration): extremely weak interactions
- affinity (PHDVC5HCHNSD1 [1]; NMR titration): affinities in the high mM range
- binding in vitro (PHDVC5HCHNSD1 [2]): binds

Molecule: NCCCC[C@H](N)C(=O)O [Lysine]
- amide chemical shifts induced (PHDVC5HCHNSD1 [1]; NMR titration, up to 300 mM of Lysine): induced amide chemical shifts in the same region

Molecule: H3_1–21: Synthetic histone H3 peptide
- average CSP value <CSP> (PHDVC5HCHNSD1 [1]): ~0.02 ppm
- interaction strength (PHDVC5HCHNSD1 [1]; NMR titration): extremely weak interactions
- affinity (PHDVC5HCHNSD1 [1]; NMR titration): affinities in the high mM range

Molecule: H3K4me3_1–21: Synthetic histone H3 peptide, K4me3
- average CSP value <CSP> (PHDVC5HCHNSD1 [1]): ~0.02 ppm
- interaction strength (PHDVC5HCHNSD1 [1]; NMR titration): extremely weak interactions
- affinity (PHDVC5HCHNSD1 [1]; NMR titration): affinities in the high mM range
- binding in vitro (PHDVC5HCHNSD1 [2]): binds
